Each block holds one molecule with its values, some of them ahead of it.
How the values were obtained:
[1] = molecular target: T1, hM4 (Homo sapiens, UniProt P08173); type: cell-based
T1 sequence (P08173 1-479): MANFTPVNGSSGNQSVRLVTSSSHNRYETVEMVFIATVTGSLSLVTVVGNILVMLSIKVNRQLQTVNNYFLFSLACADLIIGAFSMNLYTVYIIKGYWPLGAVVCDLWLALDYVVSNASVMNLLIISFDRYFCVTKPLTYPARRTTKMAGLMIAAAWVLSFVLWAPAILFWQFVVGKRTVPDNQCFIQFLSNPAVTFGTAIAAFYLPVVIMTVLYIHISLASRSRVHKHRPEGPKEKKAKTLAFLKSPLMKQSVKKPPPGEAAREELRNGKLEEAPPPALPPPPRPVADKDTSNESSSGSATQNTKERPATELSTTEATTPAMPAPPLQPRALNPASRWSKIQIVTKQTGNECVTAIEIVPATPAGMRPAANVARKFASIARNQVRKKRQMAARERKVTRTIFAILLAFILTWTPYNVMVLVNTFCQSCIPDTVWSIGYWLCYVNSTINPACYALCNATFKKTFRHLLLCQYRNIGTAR
Procedure, shortened: (§1)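 Functional calcium mobilization in CHO cells expressing M4 with the Gqi5 chimeric G protein (human M4 for line 2, rat M4 for line 3). The test compound was added with a fixed EC20 acetylcholine concentration, and efficacy was expressed as % of the maximal acetylcholine response. For the screening hit, DMSO stock from the screening source plates was used. Values are means of three independent experiments, each run in triplicate.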

[2] = molecular target: T2, rM4 (Rattus norvegicus, UniProt P08485); type: cell-based; conditions: unit not given
T2 sequence (P08485 1-478): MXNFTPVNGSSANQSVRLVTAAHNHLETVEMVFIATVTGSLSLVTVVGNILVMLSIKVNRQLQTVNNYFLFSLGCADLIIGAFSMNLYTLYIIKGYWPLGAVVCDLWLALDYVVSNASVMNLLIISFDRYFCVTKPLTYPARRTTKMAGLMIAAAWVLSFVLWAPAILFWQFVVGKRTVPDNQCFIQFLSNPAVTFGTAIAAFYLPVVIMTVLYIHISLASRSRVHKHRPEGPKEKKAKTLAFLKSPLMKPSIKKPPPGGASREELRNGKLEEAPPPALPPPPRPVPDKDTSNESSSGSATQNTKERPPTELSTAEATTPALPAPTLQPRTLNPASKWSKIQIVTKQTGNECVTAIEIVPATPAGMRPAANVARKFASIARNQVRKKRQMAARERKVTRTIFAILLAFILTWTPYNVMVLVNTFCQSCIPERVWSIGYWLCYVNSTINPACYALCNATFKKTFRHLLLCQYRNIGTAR
Procedure, shortened: as §1

[3] = molecular target: T3, human M1 (Homo sapiens, UniProt P11229); experiment: Built-in HTS counterscreen, human M1; type: cell-based
T3 sequence (P11229 1-460): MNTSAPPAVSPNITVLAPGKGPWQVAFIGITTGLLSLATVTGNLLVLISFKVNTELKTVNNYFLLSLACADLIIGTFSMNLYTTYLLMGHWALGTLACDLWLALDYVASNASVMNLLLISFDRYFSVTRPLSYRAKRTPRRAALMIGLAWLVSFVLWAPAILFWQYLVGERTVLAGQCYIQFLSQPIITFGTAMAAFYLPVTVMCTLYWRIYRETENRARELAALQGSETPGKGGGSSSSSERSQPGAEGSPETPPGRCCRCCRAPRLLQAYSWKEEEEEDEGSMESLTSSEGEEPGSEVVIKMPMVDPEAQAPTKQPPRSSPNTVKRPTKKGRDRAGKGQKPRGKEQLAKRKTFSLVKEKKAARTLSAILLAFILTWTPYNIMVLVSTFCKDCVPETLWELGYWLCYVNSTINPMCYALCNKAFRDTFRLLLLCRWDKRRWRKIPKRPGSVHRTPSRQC

[4] = molecular target: T4, human M5 (Homo sapiens, UniProt P08912); experiment: Built-in HTS counterscreen, human M5; type: cell-based
T4 sequence (P08912 1-532): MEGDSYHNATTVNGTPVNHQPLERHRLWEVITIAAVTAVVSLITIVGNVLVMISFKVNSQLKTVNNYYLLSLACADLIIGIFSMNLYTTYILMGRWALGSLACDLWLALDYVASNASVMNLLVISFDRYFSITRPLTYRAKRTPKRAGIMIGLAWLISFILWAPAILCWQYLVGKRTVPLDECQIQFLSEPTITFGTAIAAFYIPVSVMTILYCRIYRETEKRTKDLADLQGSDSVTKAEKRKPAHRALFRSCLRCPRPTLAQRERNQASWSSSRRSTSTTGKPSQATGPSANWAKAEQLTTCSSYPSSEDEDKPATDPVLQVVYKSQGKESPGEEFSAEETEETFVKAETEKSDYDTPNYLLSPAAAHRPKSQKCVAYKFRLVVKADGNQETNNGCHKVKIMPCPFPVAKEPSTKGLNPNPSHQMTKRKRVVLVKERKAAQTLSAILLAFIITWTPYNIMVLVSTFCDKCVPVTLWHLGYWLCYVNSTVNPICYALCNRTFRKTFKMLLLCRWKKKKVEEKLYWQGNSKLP

[5] = Hepatic microsomal intrinsic clearance, human; type: in vitro ADME
Procedure, shortened: (§2)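 Intrinsic clearance was measured in hepatic microsomes (human for line 4, rat for line 5), and predicted hepatic clearance was calculated from the microsomal CLint. Data come from a single experiment run in triplicate.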

[6] = Hepatic microsomal intrinsic clearance, rat; type: in vitro ADME; conditions: for predicted hepatic clearance rCLhep: rat, from microsomal CLint
Procedure, shortened: as §2

[7] = Metabolite identification in human cryopreserved hepatocytes; type: in vitro ADME; conditions: secondary alcohol 18 as the single major metabolite
[8] = human hepatic microsomes, in words
[9] = rat hepatic microsomes, in words

human M4 % ACh Max ([1]; HTS hit, using DMSO stock from the source plates): 76% | hM4 ACh Max ([1]; unit not given): 76.8±4.1 | rM4 ACh Max [2]: 80.5±6.3 | activity on human M1 [3]: inactive | activity on human M5 [4]: inactive | in vitro intrinsic clearance (CLint) [5, 8]: very high | predicted hepatic clearance (CLhep) [5, 8]: near hepatic blood flow rates | in vitro intrinsic clearance (CLint) [6, 9]: very high | predicted hepatic clearance (CLhep) [6, 9]: near hepatic blood flow rates
SMILES: Cc1nc2sc(C(=O)c3ccccc3)c(N)c2c(C)c1C [Cpd 7]

SMILES: Cc1cc(C)c2c(N)c(C(=O)c3ccncc3)sc2n1 [Cpd 12f]
metabolism route (Met ID) [7]: rapid, and near quantitative, reductive metabolism

predicted hepatic clearance hCLhep ([5]; human, from microsomal CLint): 18 mL/min/kg | predicted hepatic clearance rCLhep [6]: 62 mL/min/kg
SMILES: Cc1cc(C)c2c(N)c(C(=O)CCc3ccncc3)sc2n1 [Cpd 19]

predicted hepatic clearance rCLhep [6]: 62 mL/min/kg
SMILES: COc1ccc(CCC(=O)c2sc3nnc(C)c(C)c3c2N)cc1F [Cpd 20]

Reference: article PMC4987221 (Bioorganic & medicinal chemistry letters, 2016)
